Laboratory results as given in paper PMC8179325 (Cell reports, 2021).
“Also recorded” adds a separate entry of the source.

Columns and labels:
[1] = molecular target: T1, constitutively active SAM-TIR protein of human SARM1 (Homo sapiens, UniProt Q6SZW1); test: SAM-TIR NADase assay; type: biochemical
T1 sequence (Q6SZW1 409-700): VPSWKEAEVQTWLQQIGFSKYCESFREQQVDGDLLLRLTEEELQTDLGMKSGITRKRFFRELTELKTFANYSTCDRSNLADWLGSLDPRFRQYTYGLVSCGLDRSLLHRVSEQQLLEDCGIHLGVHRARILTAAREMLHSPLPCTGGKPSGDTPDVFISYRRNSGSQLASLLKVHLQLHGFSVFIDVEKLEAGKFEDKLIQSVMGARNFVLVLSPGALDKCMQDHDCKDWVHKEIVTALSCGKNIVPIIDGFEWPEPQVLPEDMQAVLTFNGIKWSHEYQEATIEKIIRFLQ

mouse DRG neurons [2] = test: Rotenone-induced axonal degeneration; type: cell-based
Outline: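 Mouse DRG cultures at 6–7 DIV received 25 µM rotenone, either continuously or as 1- or 3-h pulses removed by gentle 3× rinsing. Test compound at 30 µM was given either as 2-h pretreatment or immediately after rotenone removal. Axonal fragmentation scored 48 h after rotenone onset; n = 4.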

mouse DRG somas = test: Neuronal cell death after rotenone pulse; type: cell-based; details: WT DRG, 25 µM rotenone, 48 h
Outline: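 Live mouse DRG cultures exposed to 25 µM rotenone for 48 h, then stained 20 min with 0.25 µM Cytotox Green (dead cells) and 1 µM Cytolight red. Imaged by IncuCyte at 20X, 9 fields/well; bright-field gave total cell counts and green fluorescence gave dead somas.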

mouse DRG neurons [3] = test: Video time-lapse analysis of individual axonal blebs after rotenone pulse; type: cell-based
Outline: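 Mouse DRG cultures given a 3-h pulse of 25 µM rotenone, rinsed, ± 30 µM test compound, then imaged brightfield every 15 min at 20X for 48 h. A blinded observer identified blebs at 3 h, tracked them back to confirm origin from healthy axons, then forward until fragmentation, resolution or end. Data analysed by Kaplan-Meier, with percentages taken at 48 h.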

[4] = system: axotomized mouse DRG neurons; test: Axon degeneration; type: cell-based; details: for axonal protection after axotomy: WT mouse DRG, 16 h post-axotomy
Outline: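 Mouse DRG from E13.5 C57BL/6J embryos, trypsin/EDTA-dissociated (37°C, 30 min), spotted at 5,000 cells/well on poly-D-lysine/laminin; assay at 6–7 DIV. Test compound diluted from 10 mM DMSO stock (final DMSO 0.3%), pretreated 2 h unless added after injury (e.g. 30 µM at set times). Axons cut manually with micro-surgical blade and scored for fragmentation 16 h post-axotomy.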

mouse DRG axons = test: Mitochondrial membrane potential by TMRM fluorescence; type: cell-based
Outline: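 Mitochondrial membrane potential in mouse DRG axons read live as TMRM fluorescence; cells were then rinsed, fixed in 1% paraformaldehyde and immunostained for βIII-tubulin. Axotomy arm: 10 µM test compound. Rotenone arm: 3-h pulse of 25 µM rotenone, rinsed 3×, 30 µM test compound immediately afterward, imaged 48 h after rotenone onset; n = 4.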

mouse DRG neurons [5] = test: NfL release in response to rotenone; type: cell-based; details: 25 μM rotenone
Outline: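 Culture supernatants from mouse DRG neurons exposed to 25 µM rotenone, either continuously sampled over time or as 1- or 3-h pulses with collection at 48 h. Neurofilament light measured by NF-Light ELISA per the kit instructions.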

[6] = system: axotomized mouse dorsal root ganglia (DRG) axons; test: Axonal metabolites; type: cell-based; details: axonal lysates after axotomy, dose dependent
Outline: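 Mouse E13.5 DRG neurons spotted at 100,000 cells/well; test compound present at graded concentrations; all axons severed around the soma cluster at DIV6. After 4 h, cell bodies removed on ice; axons extracted in 50% MeOH with chloroform partition, then lyophilized. cADPR and NAD+ quantified by online SPE-LC-MS/MS with 2-chloroadenosine internal standard against synthetic standard curves. Reported as ng/100,000 cells; n = 3/condition.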

CD38 = molecular target: T2, CD38 (Homo sapiens, UniProt P28907); test: Biochemical selectivity panel
T2 sequence (P28907 1-300): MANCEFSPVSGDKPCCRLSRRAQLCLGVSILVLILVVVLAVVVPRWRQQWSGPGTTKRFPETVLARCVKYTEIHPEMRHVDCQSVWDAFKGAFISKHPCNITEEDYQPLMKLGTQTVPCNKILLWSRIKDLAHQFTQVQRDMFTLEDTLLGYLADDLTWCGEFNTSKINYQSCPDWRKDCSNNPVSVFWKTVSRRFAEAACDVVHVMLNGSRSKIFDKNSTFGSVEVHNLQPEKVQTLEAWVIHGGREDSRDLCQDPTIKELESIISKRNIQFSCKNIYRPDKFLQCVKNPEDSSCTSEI

mouse DRG neurons [7] = test: Axonal cADPR after 3-h rotenone pulse; type: cell-based; details: 3 h 25 μM rotenone, rinse, then 4 h compound
Outline: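 Mouse DRG cultures given a 3-h pulse of 25 µM rotenone, rinsed, then test compound added. Axonal metabolites extracted on ice: cell bodies removed, 50% MeOH, chloroform partition, lyophilization. cADPR measured by SPE-LC-MS/MS with 2-chloroadenosine internal standard against synthetic standard curves; reported as ng/100,000 cells.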

[8] = system: human iPSC-derived motor neurons; test: Axon fragmentation after axotomy in human motor neurons; type: cell-based
Outline: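 Human iPSC-derived motor neurons spotted at 10,000 cells/well on poly-D-lysine/laminin in Complete Maintenance Medium + 5 µM DAPT; assay at 14 DIV. Test compound diluted from 10 mM DMSO stock (final DMSO 0.3%), pretreated 2 h before injury. Axons cut manually with micro-surgical blade and examined for fragmentation 16 h post-axotomy.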

[9] = 30 μM added after 3-h pulse of 25 μM rotenone

SMILES: Oc1cccc2cnccc12 [compound 3, 5-hydroxyisoquinoline]
- IC50 [1]: 2600 nM

SMILES: C=C(C)[C@H]1Cc2c(ccc3c2O[C@@H]2COc4cc(OC)c(OC)cc4[C@@H]2C3=O)O1 [rotenone, reference compound]
- axonal degeneration after rotenone pulse (mouse DRG neurons [2]; 25 μM rotenone removed after 1 h, examined at 48 h): ~ 70%
- neuronal cell death (dead somas) caused by rotenone (mouse DRG somas): approximately 60%
- blebs transected after rotenone removal (mouse DRG neurons [3]; 3-h pulse 25 μM rotenone, by 18 h): 95%
- blebs fragmented after rotenone removal (mouse DRG neurons [3]; 3-h pulse 25 μM rotenone, by 48 h): 100%

SMILES: O=C(c1cc(Cc2n[nH]c(=O)c3ccccc23)ccc1F)N1CCN(C(=O)C2CC2)CC1 [olaparib, reference compound]
- axonal protection after axotomy [4]: no protection of injured axons

SMILES: Ic1cccc2cnccc12 [DSRM-3716, 5-iodoisoquinoline]
- additional axonal protection in SARM1−/− neurons ([4]; SARM1−/− DRG, 30 µM, axotomy): did not provide benefit beyond the robust protection observed with SARM1 genetic loss of function
- axonal protection after axotomy [4]: protected axons
- axonal protection, inhibitor added after injury ([4]; added 5 h post-axotomy): robustly protected
- TMRM fluorescence (mitochondrial viability) after axotomy (mouse DRG axons; 10 μM, axotomy): preserved TMRM fluorescence; also recorded: maintained viable functional mitochondria
- mitochondrial function by TMRM after rotenone pulse (mouse DRG axons; 3-h pulse 25 μM rotenone, 30 μM compound after removal, 48 h): preserved mitochondrial function
- NfL release into culture supernatant in response to rotenone (mouse DRG neurons [5]): can be prevented
- preservation of NAD+ after axotomy [6]: substantial preservation of NAD^+
- protection from rotenone-induced axonal degeneration (pretreatment) (mouse DRG neurons [2]; 25 μM rotenone, 48 h, 30 μM compound): prevented axonal degeneration to the same extent as protection observed in SARM1^−/− neurons; also recorded: robust protection
- protection from fragmentation, compound added after rotenone pulse (mouse DRG neurons [2]; 3-h pulse 25 μM rotenone, 30 μM compound immediately after removal, 48 h): protected axons from fragmentation
- inhibitory activity against CD38 (CD38): no inhibitory activity
- axonal levels of cADPR after rotenone pulse (mouse DRG neurons [7]): reduced axonal levels of cADPR
- axonal blebs induced by rotenone that fragmented (transected) (mouse DRG neurons [3]; [9]): 10%
- axonal blebs induced by rotenone that remained (mouse DRG neurons [3]; [9]): 30%
- protection from fragmentation after axotomy [8]: dose-dependent protection
